Measurements published in ChEMBL document CHEMBL1154869, “Melodinines A-G, monoterpenoid indole alkaloids from Melodinus henryi” (J Nat Prod, 2010).

Legend:
Type in all cases: functional, cell-based
[1] = system: SK-BR-3; assay: Cytotoxic activity against human SK-BR-3 cells after 48 hrs by MTT assay; details: SK-BR-3, 48 h
Method in brief: (§1)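 Cells kept in RPMI1640 or DMEM with 10% FBS, 5% CO2, 37 °C. Adherent lines seeded in 96-well plates and left 12 h to attach; suspension cells (HL-60) seeded at drug addition, 1 × 10^5 cells/mL. Compounds at 0.0625, 0.32, 1.6, 8 and 40 µM in triplicate for 48 h. Viability by MTT; IC50 from growth curves via Reed and Muench method; cisplatin positive control.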

[2] = system: SMMC-7721; assay: Cytotoxic activity against human SMMC7721 cells after 48 hrs by MTT assay; details: SMMC-7721, 48 h; method in brief: as §1
[3] = system: HL-60; assay: Cytotoxic activity against human HL60 cells after 48 hrs by MTT assay; details: HL-60, 48 h; method in brief: as §1
[4] = system: A549; assay: Cytotoxic activity against human A549 cells after 48 hrs by MTT assay; details: A549, 48 h; method in brief: as §1

CC[C@@]12CCCN3C(=O)C=C4c5ccccc5N(C(=O)CC1)C432 (some centres undefined) [MELODININE E]
IC50 [1]: > 40 µM | IC50 [2]: > 40 µM | IC50 [3]: > 40 µM | IC50 [4]: > 40 µM

CC[C@@H]1CN2CC[C@]34c5ccccc5-n5c3c(cc(C(N)=O)c5=O)[C@H]1C[C@H]24 [LEUCONICINE A]
IC50 [1]: > 40 µM | IC50 [2]: > 40 µM | IC50 [3]: > 40 µM | IC50 [4]: > 40 µM

CC[C@@H]1CN2CC[C@]34c5ccccc5-n5c3c(cc(C(=O)O)c5=O)[C@H]1C[C@H]24 [MELODININE C]
IC50 [1]: > 40 µM | IC50 [2]: > 40 µM | IC50 [3]: > 40 µM | IC50 [4]: > 40 µM

CC[C@@]12C=Cn3c4c(c5ccccc53)CC[N+]([O-])(CCC1)[C@H]42 (some centres undefined) [MELODININE G]
IC50 [1]: > 40 µM | IC50 [2]: > 40 µM | IC50 [3]: > 40 µM | IC50 [4]: > 40 µM

CC[C@@H]1CN2CC[C@]34c5ccccc5-n5c3c(cc(C(=O)OC)c5=O)[C@H]1C[C@H]24 [LEUCONICINE B]
IC50 [1]: > 40 µM | IC50 [2]: > 40 µM | IC50 [3]: > 40 µM | IC50 [4]: > 40 µM

CCC1=CN2CC[C@]34c5ccccc5-n5c3c(cc(C(=O)OC)c5=O)[C@H]1C[C@H]24 [MELODININE B]
IC50 [1]: > 40 µM | IC50 [2]: > 40 µM | IC50 [3]: > 40 µM | IC50 [4]: > 40 µM

C/C=C(/C=O)[C@@H]1C[C@H]2c3[nH]c4ccccc4c3CCN2C=C1C(=O)OC [VALLESIACHOTAMINE]
IC50 [1]: 24.7 µM | IC50 [2]: 16.8 µM | IC50 [3]: 2 µM | IC50 [4]: 26 µM

CC[C@]12CCC[N+]3([O-])CCc4c(n(c5ccccc45)[C@H](OC)C1)[C@H]23 (some centres undefined) [MELODININE F]
IC50 [1]: > 40 µM | IC50 [2]: > 40 µM | IC50 [3]: > 40 µM | IC50 [4]: > 40 µM

COC(=O)C1=C2Nc3ccccc3[C@]23CCN2CC[C@H]1[C@@]1(O[C@H]1C)[C@@H]23 [MELODININE D]
IC50 [1]: > 40 µM | IC50 [2]: > 40 µM | IC50 [3]: > 40 µM | IC50 [4]: > 40 µM

CC[C@]12CCCN3CCc4c(n(c5ccccc45)[C@H](OC)C1)[C@@H]32
IC50 [1]: > 40 µM | IC50 [2]: > 40 µM | IC50 [3]: > 40 µM | IC50 [4]: > 40 µM

CC[C@@]12C=Cn3c4c(c5ccccc53)CCN(CCC1)[C@H]42
IC50 [1]: > 40 µM | IC50 [2]: > 40 µM | IC50 [3]: > 40 µM | IC50 [4]: > 40 µM
